# Tests used:
# Assay type in all cases: functional
# M14 = assay: Cytotoxicity against human M14 cells after 48 hrs by SRB assay; settings: M14, 48 h
# Procedure, shortened: (§1)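 NCI 60-cell-line screen. Cells preincubated 24 h at 37 °C, 5% CO2; time-zero plates TCA-fixed. Compounds dissolved in DMSO and tested at five concentrations (100, 10, 1.0, 0.1, 0.01 µM) for 48 h continuous exposure. Adherent cells fixed with cold TCA (10% final), then SRB stained; absorbance at 515 nm. GI50, TGI and LC50 calculated from growth relative to time-zero and untreated controls.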
# UO-31 = assay: Cytotoxicity against human UO31 cells after 48 hrs by SRB assay; settings: UO-31, 48 h
# Procedure, shortened: (§2)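 NCI 60-cell screen. Cells grew 24 h (37 °C, 5% CO2) before compound was added. Compounds were in DMSO and diluted in medium with gentamicin, then tested at five levels (100, 10, 1.0, 0.1, 0.01 µM) with 48 h continuous exposure. Adherent cells were fixed with TCA (10% final) and stained with 0.4% SRB, absorbance read at 515 nm. A time-zero plate was included. LC50 is the concentration giving 50% loss of protein relative to time zero.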
# Hs-578T = assay: Cytotoxicity against human Hs578T cells after 48 hrs by SRB assay; procedure, shortened: as §1
# MDA-MB-435 = assay: Cytotoxicity against human MDA-MB-435 cells after 48 hrs by SRB assay; settings: MDA-MB-435, 48 h; procedure, shortened: as §1
# [1] = Cytotoxicity against human EKVX cells after 48 hrs by SRB assay; procedure, shortened: as §1
# NCI-H460 = assay: Cytotoxicity against human NCI-H460 cells after 48 hrs by SRB assay; settings: NCI-H460, 48 h; procedure, shortened: as §1
# MCF7 = assay: Cytotoxicity against human MCF7 cells after 48 hrs by SRB assay; settings: MCF7, 48 h; procedure, shortened: as §1
# SNB-19 = assay: Cytotoxicity against human SNB19 cells after 48 hrs by SRB assay; settings: SNB-19, 48 h; procedure, shortened: as §2
# NCI-H522 = assay: Cytotoxicity against human NCI-H522 cells after 48 hrs by SRB assay; settings: NCI-H522, 48 h; procedure, shortened: as §1
# HL-60(TB) = assay: Cytotoxicity against human HL-60(TB) cells after 48 hrs by SRB assay; settings: HL-60, 48 h; procedure, shortened: as §1
# OVCAR-3 = assay: Cytotoxicity against human OVCAR3 cells after 48 hrs by SRB assay; settings: OVCAR-3, 48 h; procedure, shortened: as §1
# KM12 = assay: Cytotoxicity against human KM12 cells after 48 hrs by SRB assay; settings: KM12, 48 h; procedure, shortened: as §1
# PC-3 = assay: Cytotoxicity against human PC3 cells after 48 hrs by SRB assay; settings: PC-3, 48 h; procedure, shortened: as §1
# OVCAR-4 = assay: Cytotoxicity against human OVCAR4 cells after 48 hrs by SRB assay; settings: OVCAR-4, 48 h; procedure, shortened: as §1
# HOP-62 = assay: Cytotoxicity against human HOP62 cells after 48 hrs by SRB assay; settings: HOP-62, 48 h; procedure, shortened: as §1
# UACC-62 = assay: Cytotoxicity against human UACC62 cells after 48 hrs by SRB assay; settings: UACC-62, 48 h; procedure, shortened: as §2
# HCC 2998 = assay: Cytotoxicity against human HCC2998 cells after 48 hrs by SRB assay; settings: HCC 2998, 48 h; procedure, shortened: as §1
# IGROV-1 = assay: Cytotoxicity against human IGROV1 cells after 48 hrs by SRB assay; settings: IGROV-1, 48 h; procedure, shortened: as §1
# SK-MEL-2 = assay: Cytotoxicity against human SK-MEL-2 cells after 48 hrs by SRB assay; settings: SK-MEL-2, 48 h; procedure, shortened: as §1
# UACC-257 = assay: Cytotoxicity against human UACC257 cells after 48 hrs by SRB assay; settings: UACC-257, 48 h; procedure, shortened: as §2
# HOP-92 = assay: Cytotoxicity against human HOP92 cells after 48 hrs by SRB assay; settings: HOP-92, 48 h; procedure, shortened: as §1
# NCI/ADR-RES = assay: Cytotoxicity against human NCI/ADR-RES cells after 48 hrs by SRB assay; procedure, shortened: as §1
# NCI-H23 = assay: Cytotoxicity against human NCI-H23 cells after 48 hrs by SRB assay; settings: NCI-H23, 48 h; procedure, shortened: as §1
# HCT-15 = assay: Cytotoxicity against human HCT15 cells after 48 hrs by SRB assay; settings: HCT-15, 48 h; procedure, shortened: as §1
# MDA-MB-231 = assay: Cytotoxicity against human MDA-MB-231 cells after 48 hrs by SRB assay; settings: MDA-MB-231, 48 h; procedure, shortened: as §1
# LOX IMVI = assay: Cytotoxicity against human LOXIMVI cells after 48 hrs by SRB assay; procedure, shortened: as §1
# DU-145 = assay: Cytotoxicity against human DU145 cells after 48 hrs by SRB assay; settings: DU-145, 48 h; procedure, shortened: as §1
# SK-MEL-5 = assay: Cytotoxicity against human SK-MEL-5 cells after 48 hrs by SRB assay; settings: SK-MEL-5, 48 h; procedure, shortened: as §1
# 786-0 = assay: Cytotoxicity against human 786-0 cells after 48 hrs by SRB assay; settings: 786-0, 48 h; procedure, shortened: as §1
# MDA-MB-468 = assay: Cytotoxicity against human MDA-MB-468 cells after 48 hrs by SRB assay; settings: MDA-MB-468, 48 h; procedure, shortened: as §1
# A549 = assay: Cytotoxicity against human A549/ATCC cells after 48 hrs by SRB assay; settings: A549, 48 h; procedure, shortened: as §1
# SF-268 = assay: Cytotoxicity against human SF268 cells after 48 hrs by SRB assay; settings: SF-268, 48 h; procedure, shortened: as §1
# NCI-H226 = assay: Cytotoxicity against human NCI-H226 cells after 48 hrs by SRB assay; settings: NCI-H226, 48 h; procedure, shortened: as §1
# BT-549 = assay: Cytotoxicity against human BT549 cells after 48 hrs by SRB assay; settings: BT-549, 48 h; procedure, shortened: as §1
# SN12C = assay: Cytotoxicity against human SN12C cells after 48 hrs by SRB assay; procedure, shortened: as §1
# SNB-75 = assay: Cytotoxicity against human SNB75 cells after 48 hrs by SRB assay; settings: SNB-75, 48 h; procedure, shortened: as §2
# [2] = read-out: LC50 (the source's name)
compound,measurement,setting,value
COc1ccc(C2CC(c3cccc(Nc4ccnc5cc(Cl)ccc45)c3)=NN2C=O)cc1 (stereo unspecified),GI50,M14,400 nM
same,CC50,M14; [2],> 100000 nM
same,GI50,UO-31,850 nM
same,LC50,UO-31,> 100000 nM
same,GI50,Hs-578T,360 nM
same,LC50 (50% net cell kill),Hs-578T,> 100000 nM
same,GI50,MDA-MB-435,140 nM
same,LC50,MDA-MB-435,> 100000 nM
same,GI50,[1],640 nM
same,LC50,[1],> 100000 nM
same,GI50,NCI-H460,400 nM
same,LC50,NCI-H460,> 100000 nM
same,GI50,MCF7,370 nM
same,CC50,MCF7; [2],> 100000 nM
same,GI50,SNB-19,870 nM
same,LC50,SNB-19,> 100000 nM
same,GI50,NCI-H522,300 nM
same,CC50,NCI-H522; [2],> 100000 nM
same,GI50,HL-60(TB),250 nM
same,CC50,HL-60(TB); [2],5280 nM
same,GI50,OVCAR-3,470 nM
same,LC50,OVCAR-3,77400 nM
same,GI50,KM12,440 nM
same,LC50 (concentration killing 50% of cells),KM12,> 100000 nM
same,GI50,PC-3,850 nM
same,LC50,PC-3,> 100000 nM
same,GI50,OVCAR-4,890 nM
same,LC50,OVCAR-4,> 100000 nM
same,GI50,HOP-62,660 nM
same,LC50 (50% lethal concentration),HOP-62,> 100000 nM
same,GI50,UACC-62,670 nM
same,CC50,UACC-62; [2],> 100000 nM
same,GI50,HCC 2998,1320 nM
same,LC50,HCC 2998,> 100000 nM
same,GI50,IGROV-1,1440 nM
same,LC50 (concentration killing 50% of cells relative to time zero),IGROV-1,> 100000 nM
same,GI50,SK-MEL-2,490 nM
same,LC50,SK-MEL-2,> 100000 nM
same,LC50,UACC-257,> 100000 nM
same,GI50,HOP-92,> 100000 nM
same,LC50 (concentration killing 50% of cells),HOP-92,> 100000 nM
same,GI50,NCI/ADR-RES,350 nM
same,CC50,NCI/ADR-RES; [2],> 100000 nM
same,GI50,NCI-H23,950 nM
same,CC50,NCI-H23; [2],> 100000 nM
same,GI50,HCT-15,440 nM
same,LC50 (concentration killing 50% of cells relative to time zero),HCT-15,> 100000 nM
same,GI50,MDA-MB-231,3190 nM
same,LC50 (concentration killing 50% of cells present at time zero),MDA-MB-231,> 100000 nM
same,GI50,LOX IMVI,580 nM
same,LC50,LOX IMVI,6700 nM
same,GI50,DU-145,1350 nM
same,LC50 (concentration killing 50% of cells),DU-145,> 100000 nM
same,GI50,SK-MEL-5,410 nM
same,LC50 (concentration killing 50% of cells present at time zero),SK-MEL-5,> 100000 nM
same,GI50,786-0,530 nM
same,LC50,786-0,> 100000 nM
same,GI50,MDA-MB-468,210 nM
same,LC50,MDA-MB-468,> 100000 nM
same,GI50,A549,570 nM
same,CC50,A549; [2],> 100000 nM
same,GI50,SF-268,2560 nM
same,LC50,SF-268,> 100000 nM
same,GI50,NCI-H226,41600 nM
same,LC50 (50% lethal concentration),NCI-H226,> 100000 nM
same,GI50,BT-549,450 nM
same,LC50 (50% net cell kill vs time zero),BT-549,55600 nM
same,GI50,SN12C,780 nM
same,LC50 (50% net cell kill relative to time zero),SN12C,> 100000 nM
same,GI50,SNB-75,330 nM
same,LC50 (50% net cell kill),SNB-75,> 100000 nM

# — ChEMBL document CHEMBL2417469, “Synthesis of novel analogs of 2-pyrazoline obtained from [(7-chloroquinolin-4-yl)amino]chalcones and hydrazine as potential antitumor and antimalarial agents” (Eur J Med Chem, 2013)
